Key:
Cannabinoid receptor 1 = Cannabinoid receptor 1 (Rattus norvegicus, UniProt P20272); experiment: Binding affinity to CB1 cannabinoid receptor using [3H]WIN-55212-2 in rat cerebellum membranes; assay type: cell membranes, Membrane
Cannabinoid receptor 2 = Cannabinoid receptor 2 (Homo sapiens, UniProt P34972); experiment: Binding affinity to human CB2 cannabinoid receptor using [3H]CP-55940 in HEK293 EBNA transfected cells; assay type: cell-based
[1] = biological target: Transient receptor potential cation channel subfamily V member 1 (Rattus norvegicus, UniProt O35433); experiment: Binding affinity to vanilloid VR1 receptor using [3H]resiniferatoxin ([3H]-RTX) in rat spinal cord membranes; assay type: cell membranes, Membrane
Method in brief: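 Radioligand displacement binding used these systems: CB1, rat cerebellum membranes with [3H]WIN55212-2; CB2, HEK293EBNA cells transfected with the human CB2 receptor, with [3H]CP55940; VR1, rat spinal cord membranes with [3H]RTX. Ki values come from two independent experiments, each run in triplicate, and are reported as mean ± standard error.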

U-937 [2] = experiment: Ability to inhibit [3H]anandamide uptake in human lymphoma U937 cells; assay type: functional, cell-based
Method in brief: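 IC50 values come from three independent experiments, each run in triplicate, and are reported as mean ± standard error.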

U-937 [3] = experiment: Ability to inhibit [3H]anandamide uptake in human lymphoma U937 cells; inactive; assay type: functional, cell-based

Transient receptor potential cation channel subfamily V member 1, sequence (O35433 whole entry): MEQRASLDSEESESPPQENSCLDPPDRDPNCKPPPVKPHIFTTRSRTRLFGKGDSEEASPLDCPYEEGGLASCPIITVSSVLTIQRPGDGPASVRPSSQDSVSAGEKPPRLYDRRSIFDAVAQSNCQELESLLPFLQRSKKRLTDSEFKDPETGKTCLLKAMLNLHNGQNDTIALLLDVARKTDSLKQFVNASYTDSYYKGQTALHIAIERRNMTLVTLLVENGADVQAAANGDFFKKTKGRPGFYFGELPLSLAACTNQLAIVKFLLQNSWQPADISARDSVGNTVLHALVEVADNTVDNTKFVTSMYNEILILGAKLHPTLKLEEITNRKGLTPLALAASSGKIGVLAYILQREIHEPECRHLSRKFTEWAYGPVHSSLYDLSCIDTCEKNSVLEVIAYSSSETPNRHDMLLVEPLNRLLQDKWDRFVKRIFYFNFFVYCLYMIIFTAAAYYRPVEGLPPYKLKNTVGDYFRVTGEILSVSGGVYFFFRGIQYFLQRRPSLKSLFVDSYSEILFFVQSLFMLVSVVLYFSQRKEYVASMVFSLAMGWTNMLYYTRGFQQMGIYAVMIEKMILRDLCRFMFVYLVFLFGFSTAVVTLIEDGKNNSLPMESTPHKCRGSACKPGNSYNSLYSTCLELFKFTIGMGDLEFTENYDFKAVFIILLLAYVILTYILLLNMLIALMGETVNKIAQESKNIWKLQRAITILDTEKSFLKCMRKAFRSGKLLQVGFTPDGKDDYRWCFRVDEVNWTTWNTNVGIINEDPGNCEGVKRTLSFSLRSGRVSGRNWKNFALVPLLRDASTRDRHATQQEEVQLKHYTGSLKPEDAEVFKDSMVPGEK
Cannabinoid receptor 1, sequence (P20272 whole entry): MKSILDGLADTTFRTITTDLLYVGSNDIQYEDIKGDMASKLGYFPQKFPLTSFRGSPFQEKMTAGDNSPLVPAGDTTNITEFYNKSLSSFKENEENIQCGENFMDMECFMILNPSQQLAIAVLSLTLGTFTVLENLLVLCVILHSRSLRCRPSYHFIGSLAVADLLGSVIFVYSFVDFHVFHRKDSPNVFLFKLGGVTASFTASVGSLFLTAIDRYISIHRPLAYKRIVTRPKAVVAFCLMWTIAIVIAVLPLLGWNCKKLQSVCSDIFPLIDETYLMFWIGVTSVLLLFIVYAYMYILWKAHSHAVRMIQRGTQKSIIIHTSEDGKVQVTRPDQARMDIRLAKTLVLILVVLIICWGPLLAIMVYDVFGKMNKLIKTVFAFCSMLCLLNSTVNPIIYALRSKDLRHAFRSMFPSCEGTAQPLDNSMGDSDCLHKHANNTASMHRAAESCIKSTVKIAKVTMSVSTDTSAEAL
Cannabinoid receptor 2, sequence (P34972 whole entry): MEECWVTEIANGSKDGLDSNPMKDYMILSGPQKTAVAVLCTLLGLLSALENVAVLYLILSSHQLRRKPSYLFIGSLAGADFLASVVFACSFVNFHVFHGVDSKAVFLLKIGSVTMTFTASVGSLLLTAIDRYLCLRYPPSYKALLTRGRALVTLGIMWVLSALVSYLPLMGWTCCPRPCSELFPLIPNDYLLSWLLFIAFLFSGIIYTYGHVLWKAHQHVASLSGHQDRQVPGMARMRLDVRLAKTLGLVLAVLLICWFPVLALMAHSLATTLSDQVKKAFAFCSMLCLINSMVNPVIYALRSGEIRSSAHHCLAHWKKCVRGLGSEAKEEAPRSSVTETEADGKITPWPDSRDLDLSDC

Structure (SMILES) | Ki (Cannabinoid receptor 1) [nM] | Ki (Cannabinoid receptor 2) [nM] | Ki [1] [nM] | IC50 (U-937 [2]) [nM] | IC50 (U-937 [3])
CCCCC/C=C\C/C=C\C/C=C\C/C=C\CCCC(=O)OCc1ccsc1 | > 1000 | > 1000 | > 5000 | 3000 | 
CCCCC/C=C\C/C=C\C/C=C\C/C=C\CCCC(=O)NCC1CCCO1 (configuration not stated) | > 1000 | > 1000 | > 5000 | 8000 | 
CCCCC/C=C\C/C=C\C/C=C\C/C=C\CCCC(=O)OCC1CCCO1 (configuration not stated) | > 1000 | > 1000 | > 5000 | 18000 | 
CCCCC/C=C\C/C=C\C/C=C\C/C=C\CCCC(=O)OCC1CCOC1 (configuration not stated) |  | > 1000 | > 5000 |  | 
CCCCC/C=C\C/C=C\C/C=C\C/C=C\CCCC(=O)OCc1ccoc1 | > 1000 | > 1000 | < 5000 | 14000 | 
CCCCC/C=C\C/C=C\C/C=C\C/C=C\CCCC(=O)OCc1cccs1 | > 1000 | > 1000 | > 5000 |  | Not Active
CCCCC/C=C\C/C=C\C/C=C\C/C=C\CCCC(=O)OCc1ccco1 | > 1000 | > 1000 | > 5000 | 24000 | 
CCCCC/C=C\C/C=C\C/C=C\C/C=C\CCCC(=O)NCc1ccco1 | > 1000 | > 1000 | < 5000 | 5000 | 
CCCCC/C=C\C/C=C\C/C=C\C/C=C\CCCC(=O)Nc1ccc(O)cc1 | > 1000 | > 1000 | > 5000 | 4000 | 
CCCCC/C=C\C/C=C\C/C=C\C/C=C\CCCC(=O)NCc1cccn1C | 124 | 70 | > 5000 | 5000 | 
CCCCC/C=C\C/C=C\C/C=C\C/C=C\CCCC(=O)NCc1cccs1 | > 1000 | > 1000 | > 5000 | 5700 | 
CCCCC/C=C\C/C=C\C/C=C\C/C=C\CCCC(=O)NCc1ccoc1 | > 1000 | 67 | > 5000 | 800 | 
CCCCC/C=C\C/C=C\C/C=C\C/C=C\CCCC(=O)NCCO [ANANDAMIDE] |  |  | 169 |  | 
